ChEMBL document CHEMBL3091329, “Discovery of tetrahydroisoquinoline-based CXCR4 antagonists” (ACS Med Chem Lett, 2013)
Active and inactive are the calls of the source. The rule behind the calls is not given here.

Tests used:
Mus musculus = assay: Induction of WBC mobilization in Harlan C57BL/6 mouse at 5 to 20 mg/kg, sc after 6 to 8 hrs by LC/MS/MS analysis relative to control; assay type: functional, organism-based
In short: (§1)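 Harlan mice were given a single subcutaneous dose at 5, 10 or 20 mg/kg. Blood was sampled at multiple time points over about 8 h, and each sample was used for both total circulating WBC count and plasma drug level. Counts and concentrations were plotted against time for each dose.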

[1] = Plasma concentration in Harlan C57BL/6 mouse at 10 mg/kg, sc after 1 hr by LC/MS/MS analysis; assay type: ADME, organism-based; design: dose 10 mg/kg, route subcutaneous; in short: as §1
[2] = AUC (0 to infinity) in jugular pre-cannulated Harlan Sprague-Dawley rat at 2 mg/kg, iv; assay type: ADME, organism-based; design: time infinity, dose 2 mg/kg, route intravenous; conditions: plasma
[3] = Elimination half life in jugular pre-cannulated CRL Sprague-Dawley rat at 10 mg/kg, po; assay type: ADME, organism-based; design: dose 10 mg/kg, route oral; conditions: in vivo, read-out: beta t1/2 (converted)
Liver microsome = assay: Intrinsic clearance in human liver microsomes at 1 uM incubated for 3 mins prior to NADPH addition by LC-MS/MS analysis; assay type: ADME; conditions: 0.05 h
[4] = target: T1, C-X-C chemokine receptor type 5 (Homo sapiens) (UniProt P32302); assay: Inhibition of CXCR5 (unknown origin) at 10 uM relative to control
T1 sequence (whole entry): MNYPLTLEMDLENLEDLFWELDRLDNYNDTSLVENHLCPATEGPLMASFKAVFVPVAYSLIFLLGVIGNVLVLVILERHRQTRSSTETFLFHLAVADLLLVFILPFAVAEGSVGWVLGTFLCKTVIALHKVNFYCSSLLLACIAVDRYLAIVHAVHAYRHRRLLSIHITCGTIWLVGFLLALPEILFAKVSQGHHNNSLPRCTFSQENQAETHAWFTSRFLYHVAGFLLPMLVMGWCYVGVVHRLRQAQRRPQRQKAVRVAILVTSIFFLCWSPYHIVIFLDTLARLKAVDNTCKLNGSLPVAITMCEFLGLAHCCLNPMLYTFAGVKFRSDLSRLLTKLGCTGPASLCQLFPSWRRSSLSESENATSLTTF

[5] = target: T2, C-X-C chemokine receptor type 1 (Homo sapiens) (UniProt P25024); assay: Inhibition of CXCR1 (unknown origin) at 10 uM relative to control
T2 sequence (whole entry): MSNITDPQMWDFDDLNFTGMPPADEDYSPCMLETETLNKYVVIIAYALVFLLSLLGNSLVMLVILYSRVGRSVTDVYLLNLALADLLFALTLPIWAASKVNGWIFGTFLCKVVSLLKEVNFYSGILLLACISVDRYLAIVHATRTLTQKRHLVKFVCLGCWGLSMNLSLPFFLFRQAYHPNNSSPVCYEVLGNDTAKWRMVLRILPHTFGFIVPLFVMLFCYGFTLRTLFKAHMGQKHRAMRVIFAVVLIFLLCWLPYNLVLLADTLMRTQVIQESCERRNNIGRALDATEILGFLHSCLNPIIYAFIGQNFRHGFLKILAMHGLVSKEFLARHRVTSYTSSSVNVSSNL

[6] = target: C-C chemokine receptor type 8 (Homo sapiens) (UniProt P51685); assay: Inhibition of CCR8 (unknown origin) at 10 uM relative to control
Sequence of C-C chemokine receptor type 8 (Homo sapiens) (P51685 whole entry): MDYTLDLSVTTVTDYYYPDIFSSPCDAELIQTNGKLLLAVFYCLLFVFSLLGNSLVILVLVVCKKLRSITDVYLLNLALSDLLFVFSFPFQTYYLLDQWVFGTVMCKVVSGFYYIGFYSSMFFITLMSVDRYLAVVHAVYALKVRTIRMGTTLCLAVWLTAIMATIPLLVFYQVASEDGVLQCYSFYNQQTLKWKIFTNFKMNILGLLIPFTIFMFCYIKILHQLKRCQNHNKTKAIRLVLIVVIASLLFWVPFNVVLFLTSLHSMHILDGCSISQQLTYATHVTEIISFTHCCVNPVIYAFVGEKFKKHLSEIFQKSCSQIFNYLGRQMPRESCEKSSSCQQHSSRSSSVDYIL

[7] = target: T3, C-C chemokine receptor type 9 (Homo sapiens) (UniProt P51686); assay: Inhibition of CCR9 (unknown origin) at 10 uM relative to control
T3 sequence (whole entry): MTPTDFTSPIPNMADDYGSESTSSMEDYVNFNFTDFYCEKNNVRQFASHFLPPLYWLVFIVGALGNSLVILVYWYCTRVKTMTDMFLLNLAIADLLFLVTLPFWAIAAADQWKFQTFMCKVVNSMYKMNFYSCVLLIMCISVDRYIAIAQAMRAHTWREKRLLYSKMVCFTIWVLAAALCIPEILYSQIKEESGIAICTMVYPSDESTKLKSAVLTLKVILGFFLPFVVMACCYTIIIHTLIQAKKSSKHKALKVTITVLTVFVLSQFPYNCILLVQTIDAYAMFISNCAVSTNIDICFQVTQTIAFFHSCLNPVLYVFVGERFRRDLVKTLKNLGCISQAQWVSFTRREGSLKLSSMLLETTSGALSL

[8] = target: T4, C-C chemokine receptor type 7 (Homo sapiens) (UniProt P32248); assay: Inhibition of CCR7 (unknown origin) at 10 uM relative to control
T4 sequence (whole entry): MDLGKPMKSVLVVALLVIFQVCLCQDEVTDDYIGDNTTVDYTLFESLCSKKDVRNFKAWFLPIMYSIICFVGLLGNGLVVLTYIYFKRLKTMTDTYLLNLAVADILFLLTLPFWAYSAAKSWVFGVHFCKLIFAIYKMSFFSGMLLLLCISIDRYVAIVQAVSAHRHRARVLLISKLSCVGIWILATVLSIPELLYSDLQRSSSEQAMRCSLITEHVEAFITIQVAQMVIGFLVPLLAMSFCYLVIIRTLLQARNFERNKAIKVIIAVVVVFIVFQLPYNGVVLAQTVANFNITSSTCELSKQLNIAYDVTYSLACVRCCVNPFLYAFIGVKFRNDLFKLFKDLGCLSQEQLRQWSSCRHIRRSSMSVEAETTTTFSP

[9] = target: T5, C-C chemokine receptor type 4 (Homo sapiens) (UniProt P51679); assay: Inhibition of CCR4 (unknown origin) at 10 uM relative to control
T5 sequence (whole entry): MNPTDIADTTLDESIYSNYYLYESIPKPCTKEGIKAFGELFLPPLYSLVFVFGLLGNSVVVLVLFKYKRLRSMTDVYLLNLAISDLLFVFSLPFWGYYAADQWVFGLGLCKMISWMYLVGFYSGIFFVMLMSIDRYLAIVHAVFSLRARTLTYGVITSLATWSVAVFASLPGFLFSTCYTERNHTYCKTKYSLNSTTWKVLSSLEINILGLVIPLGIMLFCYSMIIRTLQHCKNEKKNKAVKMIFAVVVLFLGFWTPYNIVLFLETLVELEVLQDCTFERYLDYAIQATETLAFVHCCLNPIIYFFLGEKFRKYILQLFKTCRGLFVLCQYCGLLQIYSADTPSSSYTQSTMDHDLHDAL

[10] = target: C-C chemokine receptor type 2 (Homo sapiens) (UniProt P41597); assay: Inhibition of CCR2B (unknown origin) at 10 uM relative to control
Sequence of C-C chemokine receptor type 2 (Homo sapiens) (P41597 whole entry, looked up): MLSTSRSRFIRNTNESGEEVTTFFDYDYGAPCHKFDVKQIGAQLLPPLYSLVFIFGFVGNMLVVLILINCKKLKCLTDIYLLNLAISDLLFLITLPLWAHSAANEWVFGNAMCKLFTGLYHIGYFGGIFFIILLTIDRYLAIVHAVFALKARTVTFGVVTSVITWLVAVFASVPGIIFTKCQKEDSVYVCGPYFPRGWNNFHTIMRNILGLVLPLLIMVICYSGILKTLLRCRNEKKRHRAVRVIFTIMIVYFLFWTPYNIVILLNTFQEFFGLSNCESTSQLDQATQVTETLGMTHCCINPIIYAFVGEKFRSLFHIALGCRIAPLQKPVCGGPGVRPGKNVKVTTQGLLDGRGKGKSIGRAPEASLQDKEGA

[11] = target: T6, C-C chemokine receptor type 1 (Homo sapiens) (UniProt P32246); assay: Inhibition of CCR1 (unknown origin) at 10 uM relative to control
T6 sequence (whole entry): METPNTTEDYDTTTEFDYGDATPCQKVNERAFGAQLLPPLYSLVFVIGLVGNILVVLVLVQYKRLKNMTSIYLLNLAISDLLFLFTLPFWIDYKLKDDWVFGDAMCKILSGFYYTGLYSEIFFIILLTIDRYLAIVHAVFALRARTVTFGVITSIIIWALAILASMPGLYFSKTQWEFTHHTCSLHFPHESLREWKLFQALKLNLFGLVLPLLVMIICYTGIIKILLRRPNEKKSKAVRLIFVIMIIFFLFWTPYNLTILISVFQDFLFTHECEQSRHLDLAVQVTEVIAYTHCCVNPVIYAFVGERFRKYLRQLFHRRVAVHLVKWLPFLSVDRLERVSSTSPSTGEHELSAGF

NCCCCN(C[C@H]1Cc2ccccc2CN1)[C@H]1CCCc2cccnc21
Activity (Mus musculus): inactive | concentration at 1 h [1]: 1020 ng/mL | AUC(0-inf) [2]: 108 ng·h/mL | half-life [3]: 6 h | CLH (Liver microsome): < 20 µL/min/mg | inhibition [4]: < 10% | inhibition [5]: < 10% | inhibition [6]: < 10% | inhibition [7]: < 10% | inhibition [8]: < 10% | inhibition [9]: < 10% | inhibition [10]: < 10% | inhibition [11]: < 10%
